For one molecule, IC50 results are on record in BindingDB's records for doi:10.1021/jm00111a027 (Merck Sharp & Dohme Research Laboratories, 1991).

This experiment deals with Gastrin-releasing peptide receptor (Mus musculus, UniProt P21729). In words: Compound was evaluated for mitogenic inhibition against Swiss 3T3 murine fibroblast cells. The method, boiled down:
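Swiss 3T3 monolayers grown to confluence, then serum-starved in serum-free DMEM for 48 h. Antagonist added together with 3 nM N-acetyl-GRP-20-27 amide and 23 nM [3H]thymidine. After a further 48 h, cells detached with trypsin/5 mM EDTA and filter-harvested; [3H]thymidine uptake measured. IC50 is the mean of at least two independent experiments.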

Residues, ends and D or L forms follow the SMILES beside them. *: point of attachment. X10 = CCCOC[C@H](CC(C)C)N*

Gastrin-releasing peptide receptor, sequence (P21729 whole entry): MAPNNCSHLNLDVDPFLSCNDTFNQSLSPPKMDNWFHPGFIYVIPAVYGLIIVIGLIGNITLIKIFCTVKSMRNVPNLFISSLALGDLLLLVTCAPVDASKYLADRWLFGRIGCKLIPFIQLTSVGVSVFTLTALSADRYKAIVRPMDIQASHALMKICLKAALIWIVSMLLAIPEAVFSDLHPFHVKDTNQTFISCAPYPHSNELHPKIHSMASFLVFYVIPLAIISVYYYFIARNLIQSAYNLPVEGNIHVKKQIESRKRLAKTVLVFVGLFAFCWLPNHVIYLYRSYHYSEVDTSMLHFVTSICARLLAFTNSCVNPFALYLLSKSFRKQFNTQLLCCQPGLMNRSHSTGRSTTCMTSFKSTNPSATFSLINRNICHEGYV

`CCCOC[C@H](CC(C)C)NC(=O)[C@H](Cc1c[nH]cn1)NC(=O)CNC(=O)[C@@H](NC(=O)[C@H](C)NC(=O)[C@H](Cc1c[nH]c2ccccc12)NC(=O)[C@H](Cc1c[nH]cn1)NC(C)=O)C(C)C` [2-{2-[2-[2-Acetylamino-3-(3H-imidazol-4-yl)-propionylamino]-3-(1H-indol-3-yl)-propionylamino]-propionylamino}-N-{[2-(3H-imidazol-4-yl)-1-(3-methyl-1-propoxymethyl-butylcarbamoyl)-ethylcarbamoyl]-methyl}-3-methyl-butyramide] (Ac-HWAVGH-X10): the half-inhibitory concentration (IC50) – broadly, the point on the concentration scale where inhibition reaches its midpoint – is 18 nM.
